# Platelet DG rel: platelet dense granule release activity; human platelet-rich plasma, SFLLRN dense granule ATP release, luminescence; inhibition, %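 (compounds screened at 7.5 µM in platelet-rich plasma)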; actives 0.22% (n = 300,000); AID 1663;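 active = mean replicate score, as percent of positive control, at or above 50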
# SENP8 block-1: blocks human SENP8 cleavage of Nedd8 substrate | recombinant SENP8, Nedd8 substrate fluorescence | inhibition, % at 20 µM | actives 0.64% (n = 360,000) | AID 602440; in the data active = inhibition mostly above about 40%, no sharp cut-off; inactive = mostly below about 27%
# Target sequence (Q96LD8 whole entry, looked up): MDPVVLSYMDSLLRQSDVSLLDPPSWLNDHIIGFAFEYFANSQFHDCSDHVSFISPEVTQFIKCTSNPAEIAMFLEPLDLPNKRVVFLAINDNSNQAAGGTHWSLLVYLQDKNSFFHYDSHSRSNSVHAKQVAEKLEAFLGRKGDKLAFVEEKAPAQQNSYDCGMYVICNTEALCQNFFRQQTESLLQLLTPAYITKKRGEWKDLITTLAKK
# SENP6 inh: SENP6 protease inhibition; Q9GZR1; Recombinant SENP6 catalytic domain, aminoluciferin luminescence; inhibition, % at 10 µM; actives 1.8% (n = 330,000); AID 2599;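 active = inhibition above about 50% at the single tested dose, limit read from the data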
# SENP8 block-2: blocks the human protease SENP8. Q96LD8. purified SENP8, Z-RLRGG-aminoluciferin cleavage, luminescence. inhibition, % at 10 µM. actives 1.2% (n = 330,000). AID 2540; in the data active = inhibition above about 50%
# SENP7 block: SENP7 protease inhibition; Q9BQF6; recombinant SENP7, Z-RLRGG-aminoluciferin luminescence, 40 min; inhibition, % at 5 µM; actives 1.5% (n = 330,000); AID 434973;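 active = inhibition above about 50% at the single test dose, limit read from the data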
# SENP1 FRET inh: blocks the human SENP1 SUMO protease catalytic domain; Q9P0U3; recombinant SENP1 catalytic domain, CyPet-SUMO1-YPet FRET cleavage; inhibition, % at 10 µM; actives 0.21% (n = 360,000); AID 624204;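 active = inhibition at least 30% at 10 µM, raw YFP signal under a set limit, fluorescence ratio 0.5 to 1.5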
# Target sequence (Q9P0U3 419-644 limits assumed): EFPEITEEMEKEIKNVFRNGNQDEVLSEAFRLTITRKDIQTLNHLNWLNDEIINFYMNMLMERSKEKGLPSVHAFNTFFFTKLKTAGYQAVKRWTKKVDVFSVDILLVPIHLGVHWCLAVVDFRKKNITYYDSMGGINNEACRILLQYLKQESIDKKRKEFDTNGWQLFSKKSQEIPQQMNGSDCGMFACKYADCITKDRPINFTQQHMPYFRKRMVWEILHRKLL
#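 System: Recombinant human SENP1 catalytic domain, His6-tagged | Incubation: Enzyme reaction for 50 min at room temperature, dark | Medium: Tris pH 8 with BME, BSA, NP40 and catalase | Also added: 25 nM SUMO1 FRET substrate | Compound: 10 µM single point, 0.5% DMSO | Measured by: FRET fluorescence in CFP and YFP emission channels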
# SENP8 conf: human SENP8 inhibition, confirmed. actives 40% (n = 6,200). shares compounds with SENP7 block. Recombinant SENP8, Z-RLRGG-aminoluciferin luminescence, 60 min. inhibition, % at 12.5 µM;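 active = mean inhibition across replicates above about 50%, limit read from the data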
# SENP6 conf: human SENP6 inhibition, confirmed; AID 488915; recombinant SENP6, Z-RLRGG-aminoluciferin luminescence; shares compounds with SENP7 block; actives 58% (n = 6,200); inhibition, % at 12.5 µM
# SENP7 confirm: human SENP7 inhibition, confirmed. shares compounds with SENP7 block. recombinant SENP7, Z-RLRGG-aminoluciferin luminescence, 40 min. inhibition, % at 12.5 µM. actives 69% (n = 6,200)
# Casp3 select: caspase-3 inhibition (SENP selectivity assay). shares compounds with SENP7 block. purified caspase-3, Z-DEVD-aminoluciferin luminescence, 60 min. actives 60% (n = 6,200). inhibition, % at 12.5 µM;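 active = mean inhibition above about 50%, limit read from the data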
# Target sequence (P42574 28-227 limits assumed): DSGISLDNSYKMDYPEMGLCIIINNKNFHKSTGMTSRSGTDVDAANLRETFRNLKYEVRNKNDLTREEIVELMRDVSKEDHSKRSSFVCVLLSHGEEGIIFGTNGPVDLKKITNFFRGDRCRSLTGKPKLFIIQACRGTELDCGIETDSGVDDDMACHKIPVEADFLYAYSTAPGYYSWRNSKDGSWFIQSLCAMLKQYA
# SENP luc ctr: interferes with luciferase luminescence in SENP counter-screen; Pre-incubated SENP8/Z-RLRGG-aminoluciferin, luciferase luminescence interference; inhibition, % at 12.5 µM; shares compounds with SENP7 block; actives 39% (n = 6,200);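 active = mean inhibition above about 50% when retested at one dose, limit read from the data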
# A number is an active result; i = inactive; nt = no result shown. An excerpt weighted towards active compounds, which were near 2.6% of everything screened.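 Rule for the calls, unless noted: active = mean inhibition above about 50% in the one-dose retest (limit read from the data); inactive = the rest.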
SMILES,Platelet DG rel,SENP8 block-1,SENP6 inh,SENP8 block-2,SENP7 block,SENP1 FRET inh,SENP8 conf,SENP6 conf,SENP7 confirm,Casp3 select,SENP luc ctr
C/C(=N\OCc1ccc(C#N)cc1)c1ccccc1,i,i,88.5,79.4,80.1,i,81.7,86.1,96.9,77.1,68.5
CCN(CC)CCCNC1=C(Cl)C(=O)c2ccccc2C1=O,i,47,75,i,i,i,i,67,i,55,i
Cc1[nH]n(C(N)=S)c(=O)c1N=Nc1ccccc1C(F)(F)F,i,i,54,i,i,i,56,53,77,nt,50
Cc1ccc(NC(=O)CN(C)S(=O)(=O)c2cccs2)cc1C,i,i,i,i,i,i,nt,nt,nt,nt,nt
Cc1ccnc(NC(=O)c2sc3ccccc3c2Cl)c1,i,i,71,57,89,i,i,i,i,55,i
Cn1c2ccccc2c(=O)c2cc(C#Cc3ccccn3)ccc21,i,i,88,83,82,i,i,i,i,i,i
CCCC#Cc1ccc2c(c1)COc1c3ccccc3nn1-2,i,i,92,89,73,i,53,70,90,86,i
COc1ccc(C/C(N)=N/O)cc1,i,i,i,i,i,i,nt,nt,nt,nt,nt
COc1cccc(C(C[N+](=O)[O-])c2c(C)[nH]n(-c3ccccc3)c2=O)c1 (stereo not drawn),i,72.9,82.9,64.6,85.4,i,i,i,i,i,i
CCc1c(C)nc2[nH]ncn2c1=O,nt,i,nt,nt,nt,i,nt,nt,nt,nt,nt
NC(=NCCc1ccccc1)NS(=O)(=O)c1ccccc1F,i,i,i,i,i,i,nt,nt,nt,nt,nt
CC(=O)Nc1nc2ccccc2[nH]1,i,i,i,i,i,i,nt,nt,nt,nt,nt
Cc1ccc(-c2nnc(-c3ccc4c(c3)OCO4)o2)cc1,i,i,i,i,83.0,i,i,i,i,i,i
O=C(Nc1ccc2c(c1)OCCO2)c1ccc(Br)o1,nt,i,77,55,74,i,77,70,91,85,74
CC(=O)Nc1ccc2nc(NC(=O)c3ccc([N+](=O)[O-])s3)sc2c1,i,nt,64.5,i,i,nt,i,i,i,i,i
CC(C)Oc1ccc(C(=O)Nc2ccc([N+](=O)[O-])cc2)cc1,i,i,61,i,86,i,i,i,i,i,i
COc1ccc(-c2cn(-c3ccccc3)nc2C(=O)O)cc1OC,i,i,i,i,i,i,nt,nt,nt,nt,nt
COc1ccc(CCCC(=O)NCc2ccccc2)cc1C,i,i,i,i,i,i,nt,nt,nt,nt,nt
CCOc1ccccc1N(C)C(=O)CCS(=O)(=O)c1ccc2c(c1)NC(=O)C(C)S2 (stereo not drawn),i,i,i,i,i,i,nt,nt,nt,nt,nt
Cc1ccc(OC(=O)c2ccc3nc(C)sc3c2)cc1,i,nt,i,i,i,nt,nt,nt,nt,nt,nt
CN(C(=O)c1cccc(NC(=O)Cc2ccc(NC(=O)C3CCCN(C(=O)C4CC4)C3)cc2)c1)C1CCC1 (stereo not drawn),nt,i,nt,nt,nt,i,nt,nt,nt,nt,nt
COc1ccc(-c2cc(C(=O)N/N=C(\C)c3cccnc3)c3ccccc3n2)c(OC)c1,i,i,i,i,i,i,nt,nt,nt,nt,nt
Cc1[nH]nc(Nc2ccc(C(C)C)cc2)c1[N+](=O)[O-],i,i,51,i,i,i,i,i,77,i,i
CCOC(=O)N1CCN(C(=O)c2noc3c2COc2ccccc2-3)CC1,i,i,61,i,54,i,i,i,78,75,i
Cc1cc(C)cc(Oc2nc3ccccn3c(=O)c2/C=C(\C#N)C(=O)NC2CCS(=O)(=O)C2)c1 (stereo not drawn),i,i,i,i,i,i,nt,nt,nt,nt,nt
SMILES,Platelet DG rel,SENP8 block-1,SENP6 inh,SENP8 block-2,SENP7 block,SENP1 FRET inh,SENP8 conf,SENP6 conf,SENP7 confirm,Casp3 select,SENP luc ctr
Cc1ccc(C(C[N+](=O)[O-])c2c(C)[nH]n(-c3ccccc3)c2=O)cc1 (stereo not drawn),i,61,54,i,i,i,i,i,i,i,i
COc1ccc(OC(=O)c2cnc3n(c2=O)CCS3)cc1,i,i,i,i,i,i,nt,nt,nt,nt,nt
CCCCN1C(=O)/C(=C/C=C2\SCCN2C)SC1=S,i,i,i,i,i,i,nt,nt,nt,nt,nt
Cc1cc(C)nc(NC(=O)/C=C/c2ccccc2Cl)c1,i,i,82.7,i,81.5,i,nt,nt,nt,nt,nt
C[C@@H](CO)NC(=O)c1ccc2c3n(nc2c1)-c1ccccc1CO3,i,i,57,i,i,i,65,66,92,91,70
O=c1cc(CO)occ1OCc1cccc(F)c1,i,i,i,i,i,i,nt,nt,nt,nt,nt
Cc1cccc(C)c1NC(=O)CN(C)C(=O)c1ccc(OCc2ccccc2)cc1,nt,i,nt,nt,nt,i,nt,nt,nt,nt,nt
COc1ccc(C(=O)Nc2nnc(SCC(=O)NC3CCCC3)s2)c(OC)c1,i,i,63.6,i,62.9,i,i,i,i,i,i
CC(C)CC(=O)Nc1cc2c3c(c1)C(C)C(=O)N3CCC2 (stereo not drawn),i,i,i,i,i,i,nt,nt,nt,nt,nt
Cc1cc(C)cc(N2C(=O)C=CC2=O)c1,nt,i,nt,nt,nt,i,nt,nt,nt,nt,nt
Cc1ccc(NC(=O)c2cccc(C(=O)Nc3ccc(C)cc3C(=O)O)c2)c(C(=O)O)c1,i,i,i,i,i,i,nt,nt,nt,nt,nt
CCC1(c2ccccc2)NC(=O)N(CC(=O)Nc2ccc(S(=O)(=O)Nc3ncccn3)cc2)C1=O (stereo not drawn),i,i,i,i,i,i,nt,nt,nt,nt,nt
O=C(Nc1ccc(C(=O)N2CCCC2)cc1)c1ccc2c(c1)OCO2,i,i,87,80,91,i,83,86,99,96,89
C[C@H](NC(=O)N1CCn2c1nc1ccccc12)C(=O)N1CCCCC1,i,i,i,i,i,i,nt,nt,nt,nt,nt
CCN(CC)c1ccc(Nc2cc3n(c(=O)n2)CCc2cc(OC)c(OC)cc2-3)cc1,i,i,i,i,i,i,nt,nt,nt,nt,nt
COc1ccc(NC(=O)C2CCN(S(=O)(=O)c3c(C)noc3C)CC2)cc1Cl,i,i,i,i,i,i,nt,nt,nt,nt,nt
COc1cccc(COc2ccc3c(C)cc(=O)oc3c2)c1,i,i,76.6,68.1,71.3,i,i,75.0,90.4,64.9,62.0
c1ccc(-c2ccccc2-c2nc(-c3cccnc3)no2)cc1,nt,i,i,i,i,i,nt,nt,nt,nt,nt
Cn1c(C(=O)Nc2ccccc2)cc2sccc21,i,i,53,i,i,i,i,i,68,i,54

# Screening data (PubChem)
